Data reported in ChEMBL document CHEMBL2401635, “Synthesis and biological properties of novel brefeldin A analogues” (J Med Chem, 2013).
Calls of active or inactive are those of the source. The calls are words filed in the database; no cut-off is given here.

Tests used:
[1] = Cytotoxicity against human HeLa R19 cells assessed as reduction of cell viability at 0.5 to 50 uM by MTS assay; format: cell-based; conditions: hela r19, 50 µM
Coxsackievirus B3 [2] = assay: Antiviral activity against Coxsackievirus B3 infected in human HeLa R19 cells assessed as inhibition of viral replication at 5 to 50 uM after 7 hrs by luciferase reporter gene assay; format: functional, organism-based
In short: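 HeLa R19 subconfluent monolayers infected 30 min at 37 °C with Renilla luciferase-expressing CVB3, MOI 0.1 CCID50; virus replaced by medium with 0.5, 5 or 50 μM compound (5 mM DMSO stock) or matching DMSO. After 7 h, lysed and Renilla luciferase read; triplicates normalized to same-DMSO-dilution controls, shown as means ± SEM on log scale.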

HeLa [3] = assay: Induction of golgi apparatus disassembly in human HeLa cells at 5 uM incubated for 60 mins followed by compound washout measured after 2 hrs by confocal microscopic analysis; format: functional, cell-based
In short: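 Reassembly: HeLa cells given 5 μM final compound for 60 min at 37 °C, drug removed, then 2 h further in drug-free medium; fixed, anti-GM130 immunolabeled (paraformaldehyde fixation, Triton permeabilization, BSA block, Alexa 546 secondary) and examined by confocal microscopy; untreated medium controls.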

[4] = Cytostatic activity against human NCI60 cells by SRB assay; format: functional; conditions: for CC50: read-out: LC50 (the source's name)
In short: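 NCI screen: single 10 μM dose first; active compounds then run at five concentrations on the same cell panel to give GI50, TGI and LC50, reported as averages over all cell lines; mean of two 5-dose tests, or one test where noted.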

Nicotiana tabacum = assay: Induction of morphological changes of golgi apparatus in tobacco mesophyll protoplast expressing Man1-RFP at 90 uM after 30 mins by confocal laser scanning microscopic analysis; format: functional
In short: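 Nicotiana tabacum cv. Petit Havana mesophyll protoplasts transiently expressing cis-Golgi marker Man1-RFP, treated 30 min with 90 μM compound (dissolved in DMSO) in half MS medium, untreated controls; observed by CLSM with 63× water-immersion objective.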

Arabidopsis thaliana = assay: Induction of morphological changes of golgi apparatus in Arabidopsis thaliana root cells expressing ST-YFP/VHAa1-RFP at 90 uM after 30 mins by confocal laser scanning microscopic analysis; format: functional
In short: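 Arabidopsis thaliana stably expressing VHAa1-RFP/N-ST-YFP grown from surface-sterilized seed on half-strength MS, 1% sucrose, 22 °C, 16 h days; roots treated 30 min with 90 μM compound (DMSO solution) in half MS medium, untreated controls; imaged by CLSM with 63× water-immersion objective.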

HeLa [5] = assay: Induction of golgi apparatus disassembly in human HeLa cells at 5 uM after 30 to 60 mins by confocal microscopic analysis; format: functional, cell-based
In short: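 HeLa cells in DMEM, 10% FBS, penicillin/streptomycin, 2 mM L-glutamine, exposed to 5 μM final compound at 37 °C for 30 or 60 min; fixed 4% paraformaldehyde 20 min, NH4Cl quench, 0.5% Triton X-100 permeabilization, 5% BSA block, anti-GM130 (cis Golgi) with Alexa 546 secondary; confocal imaging.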

Coxsackievirus B3 [6] = assay: Antiviral activity against Coxsackievirus B3 infected in human HeLa R19 cells assessed as inhibition of viral replication at 0.5 uM after 7 hrs by luciferase reporter gene assay; format: functional, organism-based
In short: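 HeLa R19 subconfluent monolayers infected 30 min at 37 °C with Renilla luciferase-expressing CVB3 (RLuc-CVB3), MOI 0.1 CCID50; inoculum replaced by medium with compound (0.5, 5 or 50 μM final; 5 mM DMSO stock) or matched DMSO control. After 7 h, cells lysed and Renilla luciferase read as replication measure; triplicates normalized to mean of same-DMSO-dilution controls.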

[7] = Toxicity in ip dosed mouse; format: organism-based; conditions: in vivo

| SMILES | Activity [1] | inhibition (Coxsackievirus B3 [2]) | Activity (HeLa [3]) | GI50 [4] [µM] | TGI [4] [µM] | CC50 [4] [µM] | Activity (Nicotiana tabacum) | Activity (Arabidopsis thaliana) | Activity (HeLa [5]) | inhibition (Coxsackievirus B3 [6]) | LD50 [7] [mg/kg] |
| --- | --- | --- | --- | --- | --- | --- | --- | --- | --- | --- | --- |
| O=C1/C=C/[C@@H](O)[C@@H]2C[C@@H](O)C[C@H]2/C=C/CCC[C@H](CCc2ccccc2)O1 | Non-toxic | Active | inactive | 0.0299 | 2.04 | 40 | Active | – | – | – | – |
| O=C1/C=C/[C@@H](O)[C@@H]2C[C@@H](O)C[C@H]2/C=C/CCCCO1 | – | – | – | 0.631 | 20.9 | 69.2 | – | – | – | – | – |
| CC(=O)Nc1ccc(CC[C@H]2CCC/C=C/[C@@H]3C[C@H](O)C[C@H]3[C@H](O)/C=C/C(=O)O2)cc1 | Non-toxic | Active | – | 0.152 | 5.7 | 51.6 | Active | – | – | – | – |
| CC[C@H]1CCC/C=C/[C@@H]2C[C@H](O)C[C@H]2[C@H](O)/C=C/C(=O)O1 | – | – | – | 0.0446 | 5.82 | 35.8 | – | Active | – | – | – |
| C=C[C@@H]1CCC/C=C/[C@@H]2C[C@H](O)C[C@H]2[C@H](O)/C=C/C(=O)O1 | – | – | – | 0.631 | 17.8 | 66.3 | – | – | – | – | – |
| C=C[C@H]1CCC/C=C/[C@@H]2C[C@H](O)C[C@H]2[C@H](O)/C=C/C(=O)O1 | Non-toxic | Active | – | 0.0319 | 4.91 | 39 | – | Active | Active | – | – |
| O=C1/C=C/[C@@H](O)[C@@H]2C[C@@H](O)C[C@H]2/C=C/CCC[C@H](CCc2ccc(C(F)(F)F)cc2)O1 | Non-toxic | Active | inactive | 0.212 | 5.97 | 66.2 | Active | – | Active | Active | – |
| Nc1ccc(CC[C@H]2CCC/C=C/[C@@H]3C[C@H](O)C[C@H]3[C@H](O)/C=C/C(=O)O2)cc1 | – | – | – | 0.0343 | 2.68 | 56.3 | – | – | – | – | – |
| O=C1/C=C/[C@@H](O)[C@@H]2C[C@@H](O)C[C@H]2/C=C/CCC[C@H](CCc2ccc3cccnc3c2)O1 | – | – | – | 0.262 | 7.61 | 63.9 | Active | – | – | – | – |
| CC(=O)[C@H]1CCC/C=C/[C@@H]2C[C@H](O)C[C@H]2[C@H](O)/C=C/C(=O)O1 | Non-toxic | Active | – | 0.594 | 13.3 | 61.7 | – | – | – | – | – |
| C[C@H]1CCC/C=C/[C@@H]2C[C@H](O)C[C@H]2[C@H](O)/C=C/C(=O)O1 [BREFELDIN A] | Non-toxic | Active | inactive | 0.0206 | 3.48 | 52.6 | Active | Active | Active | Active | > 200 |
| O=C1/C=C/[C@@H](O)[C@@H]2C[C@@H](O)C[C@H]2/C=C/CCC[C@H](C(F)(F)F)O1 | – | – | – | 0.321 | 5.49 | 48.2 | – | – | – | – | – |
| O=C1/C=C/[C@@H](O)[C@@H]2C[C@@H](O)C[C@H]2/C=C/CCC[C@H](CCc2cccc3ccccc23)O1 | Non-toxic | Active | inactive | 0.0739 | 2.28 | 25.1 | – | – | – | – | – |
| O=C1/C=C/[C@@H](O)[C@@H]2C[C@@H](O)C[C@H]2/C=C/CCC[C@H](CCO)O1 | Non-toxic | Active | – | 0.178 | 7.69 | 47.6 | – | – | – | – | – |
| O=C1/C=C/[C@@H](O)[C@@H]2C[C@@H](O)C[C@H]2/C=C/CCC[C@H](CCOCc2ccccc2)O1 | Non-toxic | Active | – | 0.0809 | 5.05 | 35.5 | – | – | – | – | – |
| O=C1/C=C/[C@@H](O)[C@@H]2C[C@@H](O)C[C@H]2/C=C/CCC[C@H](CCc2ccc(F)cc2)O1 | Non-toxic | Active | – | – | – | – | – | – | – | – | – |
| O=C1/C=C/[C@@H](O)[C@@H]2C[C@@H](O)C[C@H]2/C=C/CCC[C@H](CO)O1 | – | – | – | 2.57 | 38 | 85.1 | – | – | – | – | – |
| COCC[C@H]1CCC/C=C/[C@@H]2C[C@H](O)C[C@H]2[C@H](O)/C=C/C(=O)O1 | Non-toxic | Active | – | 0.0902 | 5.78 | 42.3 | – | – | – | – | – |
